Measurements: ChEMBL document CHEMBL1135931, “Rational design, synthesis, and biological activity of novel conformationally restricted vitamin D analogues, (22R)- and (22S)-22-ethyl-1,25-dihydroxy-23,24-didehydro-24a,24b-dihomo-20-epivitamin D(3)” (2002)

Tests used:
[1] = test system: C3H 10T1/2; test: Cells were harvested and were assayed for luciferase and -galactosidase activities (Transcriptional activity); assay type: functional, Mus musculus
Summary of the method: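 10T1/2 cells in DMEM with 10% charcoal-stripped FBS, 37 °C, 5% CO2; calcium-phosphate transfection 12 h with SPP×3-TK-LUC reporter, pCMX-β-GAL internal control, pUC18 carrier. Ligand 10^-11 to 10^-7 M for 48 h; luciferase normalized to β-galactosidase, duplicate points. Relative activity taken at ED50, as percent of 1,25-(OH)2D3.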

[2] = test system: HL-60; test: Differentiation activity of human promyelocytic leukemia cells (HL-60) determined by an NBT reduction assay method; assay type: functional
[3] = test system: Rattus norvegicus; test: Calcemic activity (in vivo bone calcium mobilization) was measured by the rise in serum calcium in vitamin D and Ca deficient rats by colorimetric assay; assay type: functional; design: concentration or dose not given beside the values
Summary of the method: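 Weanling male rats on vitamin D-deficient low-calcium diet (0.03% Ca, 0.6% P) for 3 weeks; single intravenous dose of 1 μg analogue in ethanol (50 μL) or vehicle alone. Serum calcium read colorimetrically (o-cresolphthalein complexone) at 0, 6, 12, 24 and 48 h post-dose; activity expressed as percent of 1,25-(OH)2D3.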

[4] = target: T1, Vitamin D3 receptor (Bos taurus) (UniProt Q28037); test: Relative affinity for bovine thymus Vitamin D3 receptor (VDR)
T1 sequence (whole entry): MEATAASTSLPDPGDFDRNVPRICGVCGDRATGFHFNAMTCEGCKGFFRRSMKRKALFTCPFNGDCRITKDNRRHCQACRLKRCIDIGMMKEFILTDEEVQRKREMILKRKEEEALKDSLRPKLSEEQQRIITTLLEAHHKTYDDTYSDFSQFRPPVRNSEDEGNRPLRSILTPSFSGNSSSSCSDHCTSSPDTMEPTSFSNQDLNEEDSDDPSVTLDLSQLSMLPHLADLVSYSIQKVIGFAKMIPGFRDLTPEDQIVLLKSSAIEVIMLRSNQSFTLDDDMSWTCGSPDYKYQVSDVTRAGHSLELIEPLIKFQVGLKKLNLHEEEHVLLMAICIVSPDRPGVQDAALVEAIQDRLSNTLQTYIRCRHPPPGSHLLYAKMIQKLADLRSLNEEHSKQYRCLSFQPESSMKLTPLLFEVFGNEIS
Summary of the method: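 Bovine thymus VDR in 0.05 M phosphate pH 7.4, 0.3 M KCl, 5 mM DTT; incubated with 0.1 nM [3H]-1,25-(OH)2D3 plus graded analogue, 19 h at 4 °C. Dextran-coated charcoal separation 20 min at 4 °C, centrifuge 1000g 10 min, supernatant counted; duplicate. Relative affinity at 50% displacement, as percent of 1,25-(OH)2D3.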

SMILES: C=C1/C(=C\C=C2/CCC[C@]3(C)[C@@H]([C@H](C)CCCC(C)(C)O)CC[C@@H]23)C[C@@H](O)C[C@@H]1O [CALCITRIOL]
- Activity [1]: 100%
- Activity [2]: 100%
- Activity [3]: 100%
- Activity [4]: 100%

SMILES: C=C1/C(=C\C=C2/CCC[C@]3(C)[C@@H]([C@@H](C)[C@@H](/C=C/CCC(C)(C)O)CC)CC[C@@H]23)C[C@@H](O)C[C@@H]1O
- Activity [1]: 2500%
- Activity [2]: 9800%
- Activity [3]: 140%
- Activity [4]: 14%

SMILES: C=C1/C(=C\C=C2/CCC[C@]3(C)[C@@H]([C@@H](C)[C@H](C)CCC(C)(C)O)CC[C@@H]23)C[C@@H](O)C[C@@H]1O
- Activity [1]: 10000%
- Activity [2]: 12000%
- Activity [3]: 220%
- Activity [4]: 1100%

SMILES: C=C1/C(=C\C=C2/CCC[C@]3(C)[C@@H]([C@@H](C)[C@H](/C=C/CCC(C)(C)O)CC)CC[C@@H]23)C[C@@H](O)C[C@@H]1O
- Activity [1]: 33%
- Activity [2]: 77%
- Activity [3]: 38%
- Activity [4]: 0.2%

SMILES: C=C1/C(=C\C=C2/CCC[C@]3(C)[C@@H]([C@@H](C)[C@@H](C)CCC(C)(C)O)CC[C@@H]23)C[C@@H](O)C[C@@H]1O
- Activity [1]: 3%
- Activity [2]: 8%
- Activity [3]: 5%
- Activity [4]: 0.4%
